Data on 9 molecules can be found in ChEMBL document CHEMBL4725316, “Discovery of novel anti-breast cancer agents derived from deguelin as inhibitors of heat shock protein 90 (HSP90)” (Bioorg Med Chem Lett, 2020).

The source made the active and inactive calls. The rule behind the calls is not given here.

Data set [1] deals with JIMT-1. The data set is described as follows: Cytotoxicity against human JIMT-1 cells assessed as reduction in cell viability at 10 uM incubated for 72 hrs by MTS assay relative to control. The class given is functional. The settings on record: JIMT-1, read-out: INH. The gist of the method: (§1)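 Single-concentration primary screen: trastuzumab-sensitive BT474, trastuzumab-resistant JIMT-1 (HER2-positive breast cancer) or normal human embryonic kidney HEK293 cells exposed to compound at 10 μM for 72 h; viability by MTS assay versus DMSO control. Mean ± SEM of at least three independent experiments; Student's t-test.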

For data set [2], the system named is BT-474. As to the kind of experiment: Cytotoxicity against human BT-474 cells assessed as reduction in cell viability at 10 uM incubated for 72 hrs by MTS assay relative to control. The class given is functional. The settings on record: BT-474, read-out: INH. The method in brief:
as §1
(Tetrazolium dyes change colour on reduction, which living cells bring about.)

Data set [3] addresses T1, Heat shock protein HSP90 (Homo sapiens) (UniProt P07900+P08238). The data set is described as follows: Inhibition of HSP90 in human JIMT-1 cells assessed as reduction in HSP70 expression at 10 uM incubated for 24 hrs by DAPI staining based confocal microscopy. The class given is cell-based. The method in brief: (§2)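 Immunocytochemistry: cells treated 24 h with compound (10 μM) or geldanamycin (0.3 μM), immunostained for HSP70 with DAPI nuclear counterstain, imaged by confocal microscopy at ×500 original magnification.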

Data set [4] concerns the target T1, Heat shock protein HSP90 (Homo sapiens). As to the kind of experiment: Inhibition of HSP90 in human BT-474 cells assessed as reduction in HER2 phosphorylation at 10 uM incubated for 72 hrs by immunoblot analysis. It counts as cell-based. The gist of the method:
(§3)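 BT474 and JIMT-1 cells treated 72 h with indicated compound concentrations or vehicle; 30 μg total lysate protein resolved by SDS-PAGE and immunoblotted for HER2, phospho-HER2 (Tyr1221/1222), EGFR, phospho-EGFR (Tyr1068), survivin, HSP90 and HSP70, with actin as loading control.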
In general terms: Immunoblotting shows a protein as a band on a membrane.

The target is the same in data set [5]. As to the kind of experiment: Inhibition of HSP90 in human JIMT-1 cells assessed as reduction in EGFR expression at 5 uM incubated for 72 hrs by immunoblot analysis. It counts as cell-based. The gist of the method: as §3
Data set [6] shares this target. As to the kind of experiment: Inhibition of HSP90 in human BT-474 cells assessed as reduction in HER2 expression at 10 uM incubated for 72 hrs by immunoblot analysis. The class given is cell-based. The gist of the method:
as §3

Data set [7] has the same target. The data set is described as follows: Inhibition of HSP90 in human JIMT-1 cells assessed as reduction in HER2 expression at 5 uM incubated for 72 hrs by immunoblot analysis. The class given is cell-based. The method in brief:
as §3

Data set [8] has the same target. As to the kind of experiment: Inhibition of HSP90 in human BT-474 cells assessed as reduction in EGFR phosphorylation at 10 uM incubated for 72 hrs by immunoblot analysis. It counts as cell-based. The gist of the method: as §3
The target is the same in data set [9]. The data set is described as follows: Inhibition of HSP90 in human JIMT-1 cells assessed as reduction in HSP90 expression at 5 uM incubated for 72 hrs by immunoblot analysis. The class given is cell-based. The method in brief: as §3
The target is the same in data set [10]. The data set is described as follows: Inhibition of HSP90 in human BT-474 cells assessed as reduction in EGFR expression at 10 uM incubated for 72 hrs by immunoblot analysis. The class given is cell-based. The method in brief: as §3
The target is the same in data set [11]. The data set is described as follows: Inhibition of HSP90 in human JIMT-1 cells assessed as reduction in EGFR phosphorylation at 5 uM incubated for 72 hrs by immunoblot analysis. The class given is cell-based. The method in brief: as §3
Data set [12] shares this target. The data set is described as follows: Inhibition of HSP90 in human BT-474 cells assessed as reduction in HSP70 expression at 10 uM incubated for 24 hrs by DAPI staining based confocal microscopy. It counts as cell-based. The method in brief:
as §2

Data set [13] has the same target. The data set is described as follows: Inhibition of HSP90 in human BT-474 cells assessed as reduction in survivin expression at 10 uM incubated for 72 hrs by immunoblot analysis. It counts as cell-based. The method in brief:
as §3

Data set [14] has as its system BT-474. The data set is described as follows: Cytotoxicity against human BT-474 cells assessed as reduction in cell viability incubated for 72 hrs by MTS assay. It counts as functional, cell-based. The method in brief:
(§4)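 Dose-response in BT474 (trastuzumab-sensitive) and JIMT-1 (trastuzumab-resistant) HER2-positive breast cancer cells: compound at 0.1, 0.5, 1, 5, 10 or 20 μM for 72 h, viability by MTS assay. IC50 with 95% confidence intervals calculated from the curves; mean ± SEM of at least three independent experiments, one-way ANOVA with Bonferroni post hoc test versus DMSO control.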

The target of data set [15] is T1, Heat shock protein HSP90 (Homo sapiens). The data set is described as follows: Inhibition of HSP90 in human BT-474 cells assessed as reduction in HSP70 expression at 10 uM incubated for 72 hrs by immunoblot analysis. The class given is cell-based. The gist of the method:
as §3

Data set [16] has as its system JIMT-1. The data set is described as follows: Cytotoxicity against human JIMT-1 cells assessed as reduction in cell viability incubated for 72 hrs by MTS assay. The class given is functional, cell-based. The gist of the method:
as §4

The target of data set [17] is T1, Heat shock protein HSP90 (Homo sapiens). As to the kind of experiment: Inhibition of HSP90 in human BT-474 cells assessed as reduction in HSP90 expression at 10 uM incubated for 72 hrs by immunoblot analysis. The class given is cell-based. The method in brief: as §3
Data set [18] has the same target. The data set is described as follows: Inhibition of HSP90 in human JIMT-1 cells assessed as reduction in HSP70 expression at 5 uM incubated for 72 hrs by immunoblot analysis. The class given is cell-based. The gist of the method:
as §3

Data set [19] shares this target. As to the kind of experiment: Inhibition of HSP90 in human JIMT-1 cells assessed as reduction in HER2 phosphorylation at 5 uM incubated for 72 hrs by immunoblot analysis. The class given is cell-based. The gist of the method: as §3
The target is the same in data set [20]. As to the kind of experiment: Inhibition of HSP90 in human JIMT-1 cells assessed as reduction in survivin expression at 5 uM incubated for 72 hrs by immunoblot analysis. It counts as cell-based. The gist of the method:
as §3

Another data set concerns HEK293. As to the kind of experiment: Cytotoxicity against human HEK293 cells assessed as reduction in cell viability at 10 uM incubated for 72 hrs by MTS assay. The class given is cell-based. The settings on record: hek293, 72 h. The method in brief: as §1

Consider `COc1cc(NC(=O)c2ccc3c(c2OC)C=CC(C)(C)O3)ccc1OCCCC1CCN(CCO)CC1`, for which the inhibition at 10 µM in the data set with JIMT-1 [1] and with BT-474 [2] was over 50% each time.
Take `COc1cc(NC(=O)c2ccc3c(c2OC)C=CC(C)(C)O3)ccc1OCCC1CCCCN1C` (centres undefined): the inhibition at 10 µM in the data set on JIMT-1 [1] and in the data set on BT-474 [2] was over 50% throughout.
Take `COc1cc(NC(=O)c2ccc3c(c2OC)C=CC(C)(C)O3)ccc1OCCCC1CCCCN1` (centres undefined): the inhibition at 10 µM in the data set on JIMT-1 [1] and in the data set with BT-474 [2] was over 50% in each case.
As for `COc1cc(NC(=O)c2ccc3c(c2OC)C=CC(C)(C)O3)ccc1OCCCC1CCNCC1`, the inhibition at 10 µM with JIMT-1 [1] and with BT-474 [2] was over 50% each time.
As to `COc1cc(NC(=O)c2ccc3c(c2OC)C=CC(C)(C)O3)ccc1OCCC1CCCCN1` (centres undefined), the inhibition entry in [3], in data set [9], in data set [12], in data set [15], in data set [17] and in data set [18] was “inactive” each time. In addition, the inhibition result in [4], in data set [5], in data set [6], in [7], in data set [8] and in [10] was “Active” throughout. For the same molecule, the inhibition result in data set [11], in data set [13], in [19] and in data set [20] was “Active” throughout. In addition, the inhibition at 10 µM in the data set on JIMT-1 [1] and in the data set with BT-474 [2] was over 50% throughout. Besides, the Activity entry was “Dose-dependent effect” in the data set with BT-474 [14], “Dose-dependent effect” with JIMT-1 [16] and “Non-Toxic” with HEK293. For the same molecule, the IC50 (usually the concentration at which inhibition is half-maximal) in the data set on BT-474 [14] (BT-474, 72 h) turned out to be 8.53 µM; in the data set on JIMT-1 [16] (JIMT-1, 72 h), 4.45 µM.
In the case of `COc1cc(NC(=O)c2ccc3c(c2OC)C=CC(C)(C)O3)ccc1OCCCC1CCN(C)CC1`, the inhibition at 10 µM in the data set on JIMT-1 [1] and in the data set on BT-474 [2] was over 50% in each case.
Take `COc1cc(NC(=O)c2ccc3c(c2OC)C=CC(C)(C)O3)ccc1OCC1CCN(C)CC1`: the inhibition at 10 µM in the data set on JIMT-1 [1] and in the data set on BT-474 [2] was over 50% throughout.
Take `COc1cc(NC(=O)c2ccc3c(c2OC)C=CC(C)(C)O3)ccc1OCC1CCNCC1`: the inhibition at 10 µM with JIMT-1 [1] and with BT-474 [2] was over 50% in each case.
As to `COc1cc(NC(=O)c2ccc3c(c2OC)C=CC(C)(C)O3)ccc1OCCCN1CCCCC1`, the inhibition at 10 µM with JIMT-1 [1] and with BT-474 [2] was over 50% in each case.
